Measurements from ChEMBL document CHEMBL1155250, “Novel 1-aminoethyl-3-arylsulfonyl-1H-pyrrolo[2,3-b]pyridines are potent 5-HT(6) agonists” (Bioorg Med Chem, 2009).

Assays:
[1] = target: T1, 5-hydroxytryptamine receptor 6 (Homo sapiens, UniProt P50406); experiment: Agonist activity at human cloned 5HT6 receptor expressed in HeLa cells assessed as induction of adenylyl cyclase activity by RIA; format: functional, cell-based
Summary of the method: (§1)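 Transfected HeLa cells expressing human 5-HT6 were washed with Krebs buffer and preincubated 5 min at 37 °C in Krebs with 500 µM IBMX. They were then stimulated 10 min at 37 °C with compound over 0.1–10000 nM. Agonist potency came from concentration–response curves, and percent efficacy was taken relative to a serotonin maximal response.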

[2] = target: T1, 5-hydroxytryptamine receptor 6; experiment: Agonist activity at human cloned 5HT6 receptor expressed in HeLa cells assessed as induction of adenylyl cyclase activity by RIA relative to serotonin; format: functional, cell-based; summary of the method: as §1
[3] = target: T1, 5-hydroxytryptamine receptor 6; experiment: Displacement of [3H]LSD from human cloned 5HT6 receptor expressed in HeLa cells; format: cell-based
Summary of the method: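 Radioligand binding used human 5-HT6 receptor stably expressed in HeLa cells with [3H]LSD as the radioligand. Affinity is reported as Ki.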

[4] = target: T1, 5-hydroxytryptamine receptor 6; experiment: Antagonist activity at human cloned 5HT6 receptor expressed in HeLa cells assessed as inhibition of adenylyl cyclase activity by RIA relative to serotonin; format: functional, cell-based
[5] = target: T1, 5-hydroxytryptamine receptor 6; experiment: Antagonist activity at human cloned 5HT6 receptor expressed in HeLa cells assessed as inhibition of adenylyl cyclase activity by RIA; format: functional, cell-based
[6] = target: 5-hydroxytryptamine receptor 2A (Homo sapiens, UniProt P28223); experiment: Displacement of [125I]DOI from human cloned 5HT2A receptor expressed in CHO cells; format: cell-based
Sequence of 5-hydroxytryptamine receptor 2A (P28223 whole entry): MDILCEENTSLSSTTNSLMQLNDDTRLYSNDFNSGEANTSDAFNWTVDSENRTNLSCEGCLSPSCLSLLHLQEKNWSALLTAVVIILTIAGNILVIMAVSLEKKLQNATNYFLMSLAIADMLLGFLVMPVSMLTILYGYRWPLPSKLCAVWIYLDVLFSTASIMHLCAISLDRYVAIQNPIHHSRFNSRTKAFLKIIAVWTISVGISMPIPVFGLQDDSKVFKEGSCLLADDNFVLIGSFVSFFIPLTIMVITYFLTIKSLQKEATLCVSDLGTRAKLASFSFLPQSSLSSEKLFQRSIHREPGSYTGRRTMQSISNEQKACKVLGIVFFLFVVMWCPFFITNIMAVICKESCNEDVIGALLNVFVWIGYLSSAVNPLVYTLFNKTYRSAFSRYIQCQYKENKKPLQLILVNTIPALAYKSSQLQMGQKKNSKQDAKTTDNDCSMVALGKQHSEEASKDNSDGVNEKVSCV
Summary of the method: (§2)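 Binding selectivity used stably expressed human receptors, 5-HT in CHO cells and dopamine in CHO-K1. Radioligands: [125I]DOI for 5-HT2A (agonist radioligand), [3H]-5-HT for 5-HT2C, [3H]LSD for 5-HT7, [3H]spiperone for D2, D3 and D4. Values are IC50 in nM.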

[7] = species: Homo sapiens; experiment: Selectivity ratio of IC50 for human cloned 5HT2A receptor to human cloned 5HT6 receptor
[8] = species: Homo sapiens; experiment: Selectivity ratio of IC50 for human cloned 5HT7 receptor to human cloned 5HT6 receptor
[9] = species: Homo sapiens; experiment: Selectivity ratio of IC50 for human cloned 5HT1D receptor to human cloned 5HT6 receptor
[10] = species: Homo sapiens; experiment: Selectivity ratio of IC50 for human cloned 5HT1F receptor to human cloned 5HT6 receptor
[11] = target: D(2) dopamine receptor (Homo sapiens, UniProt P14416); experiment: Displacement of [3H]spiperone from human cloned dopamine D2 receptor expressed in CHO-K1 cells; format: cell-based; summary of the method: as §2
Sequence of D(2) dopamine receptor (P14416 whole entry): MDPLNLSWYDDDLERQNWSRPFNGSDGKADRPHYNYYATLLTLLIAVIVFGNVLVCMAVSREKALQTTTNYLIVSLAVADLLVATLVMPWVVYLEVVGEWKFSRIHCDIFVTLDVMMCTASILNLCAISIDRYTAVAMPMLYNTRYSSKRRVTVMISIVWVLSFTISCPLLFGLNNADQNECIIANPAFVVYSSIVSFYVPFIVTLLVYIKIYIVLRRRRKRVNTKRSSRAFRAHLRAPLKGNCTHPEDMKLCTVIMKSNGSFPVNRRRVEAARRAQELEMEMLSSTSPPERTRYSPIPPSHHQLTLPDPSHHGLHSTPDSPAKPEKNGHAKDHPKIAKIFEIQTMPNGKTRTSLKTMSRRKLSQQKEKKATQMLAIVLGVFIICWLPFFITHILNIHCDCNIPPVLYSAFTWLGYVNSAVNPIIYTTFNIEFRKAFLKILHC

[12] = target: 5-hydroxytryptamine receptor 1B (Homo sapiens) (UniProt P28222); experiment: Displacement of [3H]5-HT from human cloned 5HT1B receptor expressed in CHO cells at 1 uM; format: cell-based
Sequence of 5-hydroxytryptamine receptor 1B (Homo sapiens) (P28222 whole entry): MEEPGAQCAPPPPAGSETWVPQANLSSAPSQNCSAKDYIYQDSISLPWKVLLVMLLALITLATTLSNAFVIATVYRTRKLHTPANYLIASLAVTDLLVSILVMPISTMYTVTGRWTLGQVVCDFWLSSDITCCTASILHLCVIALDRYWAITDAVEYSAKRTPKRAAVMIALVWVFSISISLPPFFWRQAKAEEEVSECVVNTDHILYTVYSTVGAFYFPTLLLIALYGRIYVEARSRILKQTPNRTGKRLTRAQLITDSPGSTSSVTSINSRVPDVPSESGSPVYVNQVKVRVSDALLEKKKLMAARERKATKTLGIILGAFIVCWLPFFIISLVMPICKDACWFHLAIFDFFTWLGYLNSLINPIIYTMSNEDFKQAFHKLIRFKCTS
Summary of the method: (§3)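 Human 5-HT1B, 5-HT1D and 5-HT1F receptors were stably expressed in CHO cells and labelled with [3H]-5-HT. Results are given as percent inhibition at a single 1 µM concentration.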

[13] = target: 5-hydroxytryptamine receptor 1D (Homo sapiens) (UniProt P28221); experiment: Displacement of [3H]5-HT from human cloned 5HT1D receptor expressed in CHO cells at 1 uM; format: cell-based; summary of the method: as §3
Sequence of 5-hydroxytryptamine receptor 1D (Homo sapiens) (P28221 whole entry): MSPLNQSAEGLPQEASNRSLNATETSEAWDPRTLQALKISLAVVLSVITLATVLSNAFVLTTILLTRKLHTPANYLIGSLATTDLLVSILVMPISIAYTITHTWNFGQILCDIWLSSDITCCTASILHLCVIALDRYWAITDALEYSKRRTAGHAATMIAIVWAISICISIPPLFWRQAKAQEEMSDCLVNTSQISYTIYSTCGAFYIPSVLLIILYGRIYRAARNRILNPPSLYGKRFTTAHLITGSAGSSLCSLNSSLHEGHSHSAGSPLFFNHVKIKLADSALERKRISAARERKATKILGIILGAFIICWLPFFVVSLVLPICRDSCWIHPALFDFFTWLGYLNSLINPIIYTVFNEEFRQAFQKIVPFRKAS

[14] = target: T2, 5-hydroxytryptamine receptor 2C (Homo sapiens, UniProt P28335); experiment: Displacement of [3H]5-HT from human cloned 5HT2C receptor expressed in CHO cells; format: cell-based; summary of the method: as §2
T2 sequence (P28335 whole entry): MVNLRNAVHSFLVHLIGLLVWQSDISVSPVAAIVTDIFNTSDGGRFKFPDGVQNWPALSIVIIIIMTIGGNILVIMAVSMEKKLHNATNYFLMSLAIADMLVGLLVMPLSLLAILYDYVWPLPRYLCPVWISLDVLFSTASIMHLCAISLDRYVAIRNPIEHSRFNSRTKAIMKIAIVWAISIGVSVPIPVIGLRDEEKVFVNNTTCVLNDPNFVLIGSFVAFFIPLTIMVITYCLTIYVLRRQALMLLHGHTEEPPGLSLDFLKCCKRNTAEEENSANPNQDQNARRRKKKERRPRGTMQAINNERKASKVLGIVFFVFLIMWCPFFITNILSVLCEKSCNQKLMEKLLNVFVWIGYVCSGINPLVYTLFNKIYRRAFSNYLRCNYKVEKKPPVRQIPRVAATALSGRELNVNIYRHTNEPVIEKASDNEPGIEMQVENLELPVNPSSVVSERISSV

[15] = target: T3, D(4) dopamine receptor (Homo sapiens, UniProt P21917); experiment: Displacement of [3H]spiperone from human cloned dopamine D4 receptor expressed in CHO-K1 cells; format: cell-based; summary of the method: as §2
T3 sequence (P21917 whole entry): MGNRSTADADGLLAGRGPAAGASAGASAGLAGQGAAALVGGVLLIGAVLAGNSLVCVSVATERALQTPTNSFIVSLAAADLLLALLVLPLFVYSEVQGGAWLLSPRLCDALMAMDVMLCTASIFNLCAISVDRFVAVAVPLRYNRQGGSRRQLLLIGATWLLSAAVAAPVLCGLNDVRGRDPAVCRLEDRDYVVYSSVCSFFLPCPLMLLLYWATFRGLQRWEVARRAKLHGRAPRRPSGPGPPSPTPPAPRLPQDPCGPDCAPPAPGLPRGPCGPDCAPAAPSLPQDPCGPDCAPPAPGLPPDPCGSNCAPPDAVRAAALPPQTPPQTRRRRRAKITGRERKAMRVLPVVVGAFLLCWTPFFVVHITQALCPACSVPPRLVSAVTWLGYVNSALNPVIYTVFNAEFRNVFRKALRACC

[16] = target: 5-hydroxytryptamine receptor 7 (Homo sapiens, UniProt P34969); experiment: Displacement of [3H]LSD from human cloned 5HT7 receptor expressed in CHO cells; format: cell-based; summary of the method: as §2
Sequence of 5-hydroxytryptamine receptor 7 (P34969 whole entry): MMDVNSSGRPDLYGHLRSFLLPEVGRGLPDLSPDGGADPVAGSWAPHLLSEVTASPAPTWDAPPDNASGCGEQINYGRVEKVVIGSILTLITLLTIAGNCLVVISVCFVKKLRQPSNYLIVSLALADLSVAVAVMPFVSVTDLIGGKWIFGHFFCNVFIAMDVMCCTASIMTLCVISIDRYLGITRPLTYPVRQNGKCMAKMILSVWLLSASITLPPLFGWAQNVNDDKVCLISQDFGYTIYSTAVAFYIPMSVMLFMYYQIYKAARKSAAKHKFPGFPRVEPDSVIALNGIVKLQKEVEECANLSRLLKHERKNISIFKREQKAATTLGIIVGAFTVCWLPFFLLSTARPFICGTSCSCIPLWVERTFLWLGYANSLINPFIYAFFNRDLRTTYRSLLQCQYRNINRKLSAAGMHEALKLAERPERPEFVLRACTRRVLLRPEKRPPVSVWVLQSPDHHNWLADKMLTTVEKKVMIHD

[17] = species: Homo sapiens; experiment: Selectivity ratio of IC50 for human cloned dopamine D2 receptor to human cloned 5HT6 receptor
[18] = species: Homo sapiens; experiment: Selectivity ratio of IC50 for human cloned dopamine D4 receptor to human cloned 5HT6 receptor
[19] = species: Homo sapiens; experiment: Selectivity ratio of IC50 for human cloned 5HT1B receptor to human cloned 5HT6 receptor
[20] = species: Homo sapiens; experiment: Selectivity ratio of IC50 for human cloned 5HT2C receptor to human cloned 5HT6 receptor
[21] = species: Homo sapiens; experiment: Selectivity ratio of IC50 for human cloned dopamine D3 receptor to human cloned 5HT6 receptor
[22] = target: T4, 5-hydroxytryptamine receptor 1F (Homo sapiens) (UniProt P30939); experiment: Displacement of [3H]5-HT from human cloned 5HT1F receptor expressed in CHO cells at 1 uM; format: cell-based; summary of the method: as §3
T4 sequence (whole entry): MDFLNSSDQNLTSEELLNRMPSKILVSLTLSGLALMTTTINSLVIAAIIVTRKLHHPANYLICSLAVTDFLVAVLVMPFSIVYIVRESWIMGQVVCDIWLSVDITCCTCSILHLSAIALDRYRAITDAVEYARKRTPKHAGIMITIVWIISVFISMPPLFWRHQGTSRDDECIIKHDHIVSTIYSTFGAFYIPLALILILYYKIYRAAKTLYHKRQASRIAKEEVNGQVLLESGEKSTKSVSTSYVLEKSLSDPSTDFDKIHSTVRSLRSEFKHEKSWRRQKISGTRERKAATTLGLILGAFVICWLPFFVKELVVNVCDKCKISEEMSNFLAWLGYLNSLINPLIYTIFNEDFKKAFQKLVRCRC

[23] = target: D(3) dopamine receptor (Homo sapiens, UniProt P35462); experiment: Displacement of [3H]spiperone from human cloned dopamine D3 receptor expressed in CHO-K1 cells; format: cell-based; summary of the method: as §2
Sequence of D(3) dopamine receptor (P35462 whole entry): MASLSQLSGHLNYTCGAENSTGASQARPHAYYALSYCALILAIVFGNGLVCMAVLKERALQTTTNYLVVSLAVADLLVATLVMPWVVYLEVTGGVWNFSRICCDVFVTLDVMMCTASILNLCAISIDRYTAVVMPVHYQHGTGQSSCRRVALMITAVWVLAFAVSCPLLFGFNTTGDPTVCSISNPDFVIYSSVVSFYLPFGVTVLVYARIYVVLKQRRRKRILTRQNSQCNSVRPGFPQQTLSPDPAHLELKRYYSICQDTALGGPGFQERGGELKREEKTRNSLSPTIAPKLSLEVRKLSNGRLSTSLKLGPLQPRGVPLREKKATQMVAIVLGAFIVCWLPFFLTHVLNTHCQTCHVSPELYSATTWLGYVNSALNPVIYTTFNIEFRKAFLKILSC

T1 sequence (P50406 whole entry): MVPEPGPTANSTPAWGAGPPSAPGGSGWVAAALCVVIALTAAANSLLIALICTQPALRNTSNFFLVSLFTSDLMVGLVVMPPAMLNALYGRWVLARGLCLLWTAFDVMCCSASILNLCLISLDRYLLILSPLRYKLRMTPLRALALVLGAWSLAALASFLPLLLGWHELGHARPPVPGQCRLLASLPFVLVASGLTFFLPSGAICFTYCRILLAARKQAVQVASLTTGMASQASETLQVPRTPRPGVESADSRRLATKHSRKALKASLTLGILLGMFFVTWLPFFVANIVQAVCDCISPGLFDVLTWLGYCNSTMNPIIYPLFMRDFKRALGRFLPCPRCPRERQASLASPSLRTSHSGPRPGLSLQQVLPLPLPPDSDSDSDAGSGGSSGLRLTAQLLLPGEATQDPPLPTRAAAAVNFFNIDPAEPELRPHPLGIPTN

NCCn1cc(S(=O)(=O)c2cccc(F)c2)c2cccnc21
EC50 [1]: 0.024 µM | Emax [2]: 100% | Ki [3]: 0.0047 µM

CNCCn1cc(S(=O)(=O)c2cccc(F)c2)c2cccnc21
Imax [4]: 93% | IC50 [5]: 0.0062 µM

NCCn1cc(S(=O)(=O)c2ccccc2)c2cccnc21
IC50 [6]: > 5 µM | Ratio IC50 [7]: > 50 | Ratio IC50 [8]: > 50 | EC50 [1]: 0.027 µM | Ratio IC50 [9]: > 50 | Ratio IC50 [10]: > 50 | Emax [2]: 100% | IC50 [11]: > 5 µM | inhibition [12]: 11% | inhibition [13]: 16% | IC50 [14]: > 5 µM | IC50 [15]: > 5 µM | IC50 [16]: > 5 µM | Ratio IC50 [17]: > 50 | Ki [3]: 0.0055 µM | Ratio IC50 [18]: > 50 | Ratio IC50 [19]: > 50 | Ratio IC50 [20]: > 50 | Ratio IC50 [21]: > 50 | inhibition [22]: 14% | IC50 [23]: > 5 µM

CN(C)CCn1cc(S(=O)(=O)c2cccs2)c2cccnc21
EC50 [1]: 0.154 µM | Emax [2]: 74%

CN(C)CCn1cc(S(=O)(=O)c2ccccc2)c2cccnc21
EC50 [1]: 0.025 µM | Emax [2]: 94%

CN(C)CCn1cc(S(=O)(=O)c2ccc(Cl)s2)c2cccnc21
EC50 [1]: 0.032 µM | Emax [2]: 93% | Ki [3]: 0.0033 µM

CN(C)CCn1cc(S(=O)(=O)c2ccccc2)c2ccccc21
EC50 [1]: 0.366 µM | Emax [2]: 63%

CN(C)CCn1cc(S(=O)(=O)c2cc(Cl)cc(Cl)c2)c2cccnc21
EC50 [1]: 0.028 µM | Emax [2]: 80% | Ki [3]: 0.0043 µM

CN(C)CCn1cc(S(=O)(=O)c2cc(Cl)ccc2Cl)c2cccnc21
Imax [4]: 97% | Ki [3]: 0.0117 µM | IC50 [5]: 0.015 µM

CN(C)CCn1cc(S(=O)(=O)c2c(Cl)nc3sccn23)c2cccnc21
EC50 [1]: 0.12 µM | Emax [2]: 71% | Ki [3]: 0.0009 µM

NCCn1cc(S(=O)(=O)c2cccc(C(F)(F)F)c2)c2cccnc21
EC50 [1]: 0.11 µM | Emax [2]: 83% | Ki [3]: 0.0021 µM

NCCn1cc(S(=O)(=O)c2cc(Cl)cc(Cl)c2)c2cccnc21
EC50 [1]: 0.035 µM | Emax [2]: 65% | Ki [3]: 0.0029 µM

CN(C)CCn1cc(S(=O)(=O)c2cccc3ccccc23)c2cccnc21
IC50 [6]: 0.938 µM | Ratio IC50 [7]: > 50 | Ratio IC50 [8]: > 50 | EC50 [1]: 0.051 µM | Ratio IC50 [9]: > 50 | Ratio IC50 [10]: > 50 | Emax [2]: 63% | IC50 [11]: > 5 µM | inhibition [12]: 40% | inhibition [13]: 0% | IC50 [14]: 1.14 µM | IC50 [15]: > 5 µM | IC50 [16]: 0.511 µM | Ratio IC50 [17]: > 50 | Ratio IC50 [18]: > 50 | Ratio IC50 [19]: > 50 | Ratio IC50 [20]: > 50 | Ratio IC50 [21]: > 50 | inhibition [22]: 10% | IC50 [23]: 1.56 µM
